System: MS2 coat protein
Assay: apparent Kd, MS2 coat protein; higher = weaker binding; RNA-MaP array; tryptophan 2.4 mM where present
Summary of the method: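 Two titrations, one without ligand and one with constant ligand, were run with SNAP-549-labelled MS2 coat protein from 0.7 or 1.5 nM, doubling to 3 µM. The targets were designs transcribed by stalled E. coli RNA polymerase on Illumina sequencing-chip clusters, in 100 mM Tris-HCl pH 7.5, 80 mM KCl, 4 mM MgCl2, BSA, DTT, yeast tRNA and Tween-20. The apparent Kd is the median of filtered per-cluster binding-curve fits, with green signal normalised to red-channel RNA signal and control-cluster median Fmax.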

[1] = designed as: OFF switch for tryptophan, no ligand
[2] = ligand present: tryptophan, designed as: OFF switch for tryptophan
[3] = designed as: ON switch for tryptophan, no ligand
[4] = ligand present: tryptophan, designed as: ON switch for tryptophan

Sequence	apparent Kd [1]	apparent Kd [2]	apparent Kd [3]	apparent Kd [4]
AGCAACAAGUCGGCCGCCACUCUUUUUACAUGAGGAUCACCCAUGUUUAUAUCAUGGUCUUAAUAGAGGACCGGGACAGUUGCAU	37.2 nM	54.6 nM	–	–
AGCAACUAGUCGGCCGCCACUCAUAUUACAUGAGGAUCACCCAUGUAUACAUGGUUGUUAUAUUUGAGGACCGGGACAGUUGCAU	–	–	70.4 nM	38.1 nM
AUAAUAUAGACGGCCGCCACUAUAAACAUGAGGAACAUGAGGAUCACCCAUGUAUGAGGAUCACCUAGGACCGGGUCAUAUAUUA	55.8 nM	42 nM	–	–
AUGCAGAACACGGCCGCCACUCAUUGUAGACAUGAGGAUCACCCAUGUAAUAGGGAUAUUUUAUUGAGGACCGGGUGUAAUGCAA	–	–	51.1 nM	28.9 nM
CACAAUUUGUCGGCCGCCACUAAGGUAACUUUUCUCACAUGAGGAUCACCCAUGUGCCCGAAACUUAGGACCGGGAUAAUGGGUG	–	–	82.4 nM	45.3 nM
CAGGCUAGGACGGCCGCCACUGUGGCUACGGUACAUGAGGAUCACCCAUGUUUGUGGUUGAUCUACAGGACCGGGUCCUGACACG	–	–	132 nM	483 nM
CCUAUGCAGUCGGCCGCCACUGAACAUGAGGAUCACCCAUGUAAUUAAAAUUAUGAUCCUGAAAUCAGGACCGGGACUGUAUAGG	218 nM	85.4 nM	–	–
CCUAUGCAGUCGGCCGCCACUGAGUCCUCAAUAAUAAAUUAAUAUACAUGAGGAUCACCCAUGUACAGGACCGGGACUGUAUAGG	205 nM	167 nM	–	–
CGCAACAUGAGGAUCACCCAUGUAAUGACGCGAGGACCGGUACGGCCGCCACUCGCCUGGCAGUGAGCGCAUGCGGCCUGGGUAU	11.1 nM	12.2 nM	–	–
CGCCACUCGAGUGAUCCUCACGAGUGGCUACGAGGACCGGUACGGCCGCCACUCGAAUUAACAUGAGGAUCACCCAUGUACUCCA	–	–	93.6 nM	19.1 nM
CUAAUUAUAUCGGCCGCCACUUACUCAUGAGGUAACAACAUGAGGAUCACCCAUGUUUGAGGAUCAAGGACCGGGAUAUAAUUAG	–	–	28.9 nM	17 nM
CUAUAAGUACCGGUCCUCAGAUCCUCAUGACGAGGACCGGUACGGCCGCCACUCGAAACAUGAGGAUCACCCAUGUAAUAACAUU	19.8 nM	20.2 nM	–	–
CUCAUCCACGCGGCCGCCACUAUAUUGUGGUGCGAAUGUGUCGUAAUACAUGAGGAUCACCCAUGUAGGACCGGGCGUGGAUGAG	12.6 nM	54.8 nM	–	–
CUUCGCAUAGGAAAACUAUGUGAAGAAAAUCGAGGACCGGUACGGCCGCCACUCGUCCUCAACAUGAGGAUCACCCAUGUAAUAA	18.3 nM	40.1 nM	–	–
GACGCAUGAGUUGGAACAGCUCAUGGGUCGCGAGGACCGGUACGGCCGCCACUCGGCUGUACAUGAGGAUCACCCAUGUCAGGGU	–	–	279 nM	550 nM
GCAUCCUAGUCGGCCGCCACUGCAAUUGUAGUACUGCUACAUGAACAUGAGGAUCACCCAUGUAGCAGGACCGGGACUAGGAUGC	–	–	55 nM	16.1 nM
GCCGCUGCCGCGAUAUGUAUGGGUGUGUAACGAGGACCGGUACGGCCGCCACUCGCGAUCGCACAUGAGGAUCACCCAUGUGUCC	53.7 nM	78.5 nM	–	–
GCGGAAUAAUCGGCCGCCACUAUGAUAUAGGAAACUAUAACAUGAGGAUCACCCAUGUAUCCUCAUAGGACCGGGAUUAAAACGC	–	–	105 nM	24.8 nM
GGAAUAAUGGCGGCCGCCACUAACUCAUAUACAUCAUGUACAUGAGGAUCACCCAUGUAGGUGUAUAGGACCGGGCCAUAAUUCC	22.4 nM	38.1 nM	–	–

Sequence	apparent Kd [1]	apparent Kd [2]	apparent Kd [3]	apparent Kd [4]
GGAGCUACGUCGGCCGCCACUAGCGGUUAUUACGUGUACAUGAGGAUCACCCAUGUAAUAUGGCUUAGGACCGGGACGUAGCUCC	22.5 nM	27.1 nM	–	–
GGGUACAUCGCGGCCGCCACUUAUGUAAAUACAUGAGGAUCACCCAUGUCGAUGGAGACAUCGGAGAGGACCGGGUGAUGUACCG	–	–	36.1 nM	35.9 nM
GGUUACUCUACGGCCGCCACUGAUUAAUUAUAAACCUGUACAUAAACAUGAGGAUCACCCAUGUACAGGACCGGGUAGUGUAACC	–	–	37.8 nM	26.8 nM
GUUAUAUACUCGGCCGCCACUGAGAGAGUCAUGUAAACAUGAGGAUCACCCAUGUAAUAUAUAUACAGGACCGGGAGUAUAGUAA	14.5 nM	13 nM	–	–
UAACAUGAGGAUCACCCAUGUAAACUAAGUCGAGGACCGGUACGGCCGCCACUCGAAAUUGAAGAAUUGGCGGAAAAUGUAUGUU	13.9 nM	18.9 nM	–	–
UAACAUGAGGAUCACCCAUGUUUGAAGAAACGAGGACCGGUACGGCCGCCACUCGACGAGUGGAUGAAUAGUGGGCUUGUGUGCU	–	–	13.7 nM	15 nM
UAAUCCGGUCCUCGAUAACAUGGGUGAAUACGAGGACCGGUACGGCCGCCACUCGAUAACAUGAGGAUCACCCAUGUAAUAAUAA	85.7 nM	84.1 nM	–	–
UAAUGCAUGACGGCCGCCACUAGAACAUGAGGAUCACCCAUGUACGGCGGCCGUCAUGGGUGGACUAGGACCGGGUCAUGCAUAU	9.23 nM	10.5 nM	–	–
UAUACAUGGUAUAAAUAUAUAUAUAAGAAACGAGGACCGGUACGGCCGCCACUCGUGCCGGAAACAUGAGGAUCACCCAUGUAUU	37.6 nM	22.8 nM	–	–
UAUAUAUACUCGGCCGCCACUGAGAGAGUCAUGUAAACAUGAGGAUCACCCAUGUAAUAUAUAUACAGGACCGGGAGUAUAUUAA	15.7 nM	13.8 nM	–	–
UGACAGAUAACCGCUGGUGCUCUCGAGUUGCGAGGACCGGUACGGCCGCCACUCGACAACAUGAGGAUCACCCAUGUUGCGGGUC	102 nM	49.8 nM	–	–
UGGUACUAGGCGGCCGCCACUGGGUGAUACAUGAGGAUCACCCAUGUUUAAUGCCGAGAGGCAACUAGGACCGGGCCUAGUACAU	–	–	150 nM	689 nM
UGUCAGCGAAAGUUGACAUGUCUUACCGGUCGAGGACCGGUACGGCCGCCACUCGAUCUCUCGCACAUGAGGAUCACCCAUGUUG	–	–	21.4 nM	15.1 nM
UGUCGUAGACAUGAGGAUCACCCAUGUCCACGAGGACCGGUACGGCCGCCACUCGGGAUAUAAACCGUUACGGGUGGGUGGUGUU	18.8 nM	37.3 nM	–	–
UUACCGUAAGGUAUACCGGUCCACAAUAAUCGAGGACCGGUACGGCCGCCACUCGAUGUGUGAUCACAUGAGGAUCACCCAUGUA	–	–	265 nM	379 nM
UUAUAAGUACCGGUCCUCAGAUCCUCAUGACGAGGACCGGUACGGCCGCCACUCGAAACAUGAGGAUCACCCAUGUAAUAACAUC	19.6 nM	20.7 nM	–	–
UUUAUAUAGACGGCCGCCACUGGAAUUAAUACAUGAGGAUCACCCAUGUAUAGAGAAUAAUAAUACAGGACCGGGUCUUCAUGAU	–	–	29.4 nM	12 nM
UUUGGCGGCGAUCUGGGUUUACCAGAUCGGCGAGGACCGGUACGGCCGCCACUCGUGUUUCUUUGACAUGAGGAUCACCCAUGUA	–	–	62.5 nM	39.1 nM

— the EternaBench riboswitch data
